Results as given in ChEMBL document CHEMBL1146071, “2,4-diaminopyrimidine derivatives as potent growth hormone secretagogue receptor antagonists” (J Med Chem, 2006).

What was measured:
[1] = Plasma concentration in Sprague-Dawley rat at 5 mg/kg after 1 hr; type: ADME, organism-based; parameters: dose 5 mg/kg
In short: (§1)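 Rats dosed at 5 mg/kg: iv for AUC (µg·h/mL), clearance (L/h·kg) and Cmax (µg/mL); oral for bioavailability unless stated otherwise. Brain (µg/g) and plasma levels taken at 1 and 8 h. Mean of n = 3.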

[2] = Plasma clearance in Sprague-Dawley rat at 5 mg/kg, iv; type: ADME, organism-based; parameters: dose 5 mg/kg, route intravenous; in short: as §1
[3] = Cmax in Sprague-Dawley rat at 5 mg/kg, iv; type: ADME, organism-based; parameters: dose 5 mg/kg, route intravenous; conditions: in vivo; in short: as §1
[4] = target: T1, Growth hormone secretagogue receptor type 1 (Homo sapiens, UniProt Q92847); test: Antagonist activity at human GHS receptor by inhibition of ghrelin-induced intracellular calcium flux in CHOK cells; type: functional, cell-based
In short: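 CHO-K cells stably expressing human GHS-R, grown in Ultra-CHO medium with 1% dialyzed FCS and 400 µg/mL G418, plated to confluency overnight. Loaded with Fluo-4 AM plus probenecid for 1-3 h in the dark at RT, then washed. On FLIPR (ex 488/em 520 nm), compound added first and read 3 min, then ghrelin added and read another 3 min. Duplicate or triplicate wells; sigmoidal fit for IC50.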

[5] = AUC in Sprague-Dawley rat at 5 mg/kg, iv; type: ADME, organism-based, Plasma; parameters: dose 5 mg/kg, route intravenous; conditions: Sprague-Dawley, plasma; in short: as §1
[6] = Oral bioavailability in Sprague-Dawley rat at 5 mg/kg; type: ADME, organism-based; conditions: in vivo; in short: as §1
[7] = Concentration in Sprague-Dawley rat brain at 5 mg/kg after 1 hr; type: ADME, organism-based; parameters: dose 5 mg/kg; conditions: read-out: Ct; in short: as §1
[8] = target: T1, Growth hormone secretagogue receptor type 1; test: Displacement of [125I]ghrelin from human GHS receptor expressed in CHOK cells; type: cell-based
In short: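 Membranes from CHO-K cells expressing human ghrelin receptor, prepared by sonication and a 60000g spin. Filtered onto PEI-soaked GF/C, washed cold, scintillation counted; percent inhibition, sigmoidal fit for IC50.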

[9] = Half life in Sprague-Dawley rat at 5 mg/kg; type: ADME, organism-based; parameters: dose 5 mg/kg; conditions: in vivo; in short: as §1
[10] = Concentration in Sprague-Dawley rat brain at 5 mg/kg after 8 hrs; type: ADME, organism-based; parameters: dose 5 mg/kg; conditions: read-out: Ct; in short: as §1
[11] = Plasma concentration in Sprague-Dawley rat at 5 mg/kg after 8 hrs; type: ADME, organism-based; parameters: dose 5 mg/kg; in short: as §1
[12] = Plasma concentration in Sprague-Dawley rat at 30 mg/kg, ip after 1 hr; type: ADME, organism-based; parameters: dose 30 mg/kg, route intraperitoneal
In short: (§2)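 Rats given 30 mg/kg ip. Brain (µg/g) and plasma levels measured at 1 and 8 h after dosing.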

[13] = Plasma concentration in Sprague-Dawley rat at 30 mg/kg, ip after 8 hrs; type: ADME, organism-based; parameters: dose 30 mg/kg, route intraperitoneal; in short: as §2
[14] = Concentration in Sprague-Dawley rat brain at 30 mg/kg, ip after 8 hrs; type: ADME, organism-based; parameters: dose 30 mg/kg, route intraperitoneal; conditions: read-out: Ct; in short: as §2
[15] = Concentration in Sprague-Dawley rat brain at 30 mg/kg, ip after 1 hr; type: ADME, organism-based; parameters: dose 30 mg/kg, route intraperitoneal; conditions: read-out: Ct; in short: as §2

T1 sequence (Q92847 whole entry): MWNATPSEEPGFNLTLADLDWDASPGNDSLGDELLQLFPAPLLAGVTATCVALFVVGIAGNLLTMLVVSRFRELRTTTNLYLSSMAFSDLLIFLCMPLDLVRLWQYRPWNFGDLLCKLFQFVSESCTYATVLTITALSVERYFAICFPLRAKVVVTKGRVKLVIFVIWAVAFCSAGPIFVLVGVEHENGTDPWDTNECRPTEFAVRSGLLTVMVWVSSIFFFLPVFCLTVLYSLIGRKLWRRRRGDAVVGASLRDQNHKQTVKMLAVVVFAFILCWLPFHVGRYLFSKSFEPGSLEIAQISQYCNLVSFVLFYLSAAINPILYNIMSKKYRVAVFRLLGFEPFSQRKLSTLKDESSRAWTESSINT

| Structure (SMILES) | IC50 [4] | IC50 [8] | other results |
| --- | --- | --- | --- |
| CCc1nc(N)nc(N)c1-c1ccc(NCc2ccc(C(C)=O)cc2)cc1 | 110 nM | 57 nM | concentration at 1 h [1]: 120 ng/mL; clearance [2]: 61.7 mL/min/kg; Cmax [3]: 140 ng/mL; AUC [5]: 680 ng·h/mL; bioavailability [6]: 51%; concentration at 1 h [7]: 420 ng/g; half-life [9]: 2.4 h |
| CCc1nc(N)nc(N)c1-c1ccc(CNc2ccc([N+](=O)[O-])cc2)cc1 | 190 nM | 9.2 nM | – |
| CCc1nc(N)nc(N)c1-c1ccc(CNc2ccc(S(C)(=O)=O)cc2)cc1 | 120 nM | 9.8 nM | – |
| CCc1nc(N)nc(N)c1-c1ccc(NCc2ccc(C#N)cc2)cc1 | 780 nM | 160 nM | – |
| Nc1nc(N)c(-c2ccc(NCc3ccc(Cl)s3)cc2)c(COCc2ccccc2)n1 | 320 nM | 43 nM | – |
| Nc1nc(N)c(-c2ccc(CNc3ccc([N+](=O)[O-])cc3)cc2)c(COCc2ccccc2)n1 | 16 nM | 0.8 nM | – |
| CC(C)(C)CNc1ccc(-c2c(N)nc(N)nc2COCc2ccccc2)cc1 | 700 nM | 67 nM | – |
| N#Cc1ccc(COc2ccc(-c3c(N)nc(N)nc3COCc3ccccc3)cc2)cc1 | 3610 nM | 83 nM | – |
| CCc1nc(N)nc(N)c1-c1ccc(CNc2ccc(Cl)cc2)cc1 | 3150 nM | 300 nM | – |
| CCc1nc(N)nc(N)c1-c1ccc(NCc2ccc(S(C)(=O)=O)cc2)c(Cl)c1 | 11 nM | 4.2 nM | concentration at 1 h [1]: 1040 ng/mL; clearance [2]: 26.7 mL/min/kg; Cmax [3]: 160 ng/mL; AUC [5]: 2700 ng·h/mL; bioavailability [6]: 78%; concentration at 1 h [7]: 30 ng/g; half-life [9]: 8.7 h |
| COc1ccc(CNc2ccc(-c3c(N)nc(N)nc3COCc3ccccc3)cc2)cc1 | 90 nM | 7.7 nM | – |
| Nc1nc(N)c(-c2ccc(NCc3ccc([N+](=O)[O-])cc3)cc2)c(COCc2ccccc2)n1 | 5.8 nM | 0.2 nM | – |
| CCc1nc(N)nc(N)c1-c1ccc(NCc2ccc(Cl)cc2)cc1 | 1380 nM | 310 nM | concentration at 1 h [1]: 250 ng/mL; clearance [2]: 30 mL/min/kg; Cmax [3]: 170 ng/mL; AUC [5]: 2200 ng·h/mL; concentration at 8 h [10]: 600 ng/g; concentration at 8 h [11]: 110 ng/mL; bioavailability [6]: 76%; concentration at 1 h [7]: 2740 ng/g; half-life [9]: 5.2 h |
| CCc1nc(N)nc(N)c1-c1ccc(NCc2ccc(C(C)O)cc2)cc1 (stereo not given) | 110 nM | 13 nM | – |
| Nc1nc(N)c(-c2ccc(NCc3ccnc(Cl)c3)cc2)c(COCc2ccccc2)n1 | 3.6 nM | 1.5 nM | – |
| Nc1nc(N)c(-c2ccc(NCc3ccc(Cl)cc3)cc2)c(CCc2ccccc2)n1 | 3350 nM | 3170 nM | concentration at 1 h [12]: 800 ng/mL; concentration at 8 h [13]: 90 ng/mL; concentration at 8 h [14]: 400 ng/g; concentration at 1 h [15]: 1340 ng/g |
| N#Cc1ccc(CNc2ccc(-c3c(N)nc(N)nc3COCc3ccccc3)cc2)cc1 | 19 nM | 2.8 nM | – |

| Structure (SMILES) | IC50 [4] | IC50 [8] | other results |
| --- | --- | --- | --- |
| CCc1nc(N)nc(N)c1-c1ccc(NCc2cc(F)c(S(=O)(=O)C(F)(F)F)c(F)c2)cc1 | 690 nM | 21 nM | – |
| Nc1nc(N)c(-c2ccc(NCc3csc(Cl)c3)cc2)c(COCc2ccccc2)n1 | 170 nM | 6.3 nM | – |
| Nc1nc(N)c(-c2ccc(NCc3cc(F)c(S(=O)(=O)C(F)(F)F)c(F)c3)cc2)c(COCc2ccccc2)n1 | 85 nM | 1 nM | – |
| Nc1nc(N)c(-c2ccc(NCc3ccccc3)cc2)c(COCc2ccccc2)n1 | 980 nM | 50 nM | – |
| CCc1nc(N)nc(N)c1-c1ccc(N(C)Cc2ccc(S(C)(=O)=O)cc2)cc1 | 32 nM | 3.7 nM | concentration at 1 h [1]: 1280 ng/mL; clearance [2]: 16.5 mL/min/kg; Cmax [3]: 430 ng/mL; AUC [5]: 2700 ng·h/mL; bioavailability [6]: 53%; concentration at 1 h [7]: 40 ng/g; half-life [9]: 3.8 h |
| Nc1nc(N)c(-c2ccc(NCc3ccc(C(F)(F)F)cc3)cc2)c(COCc2ccccc2)n1 | 97 nM | 2.9 nM | – |
| CCc1nc(N)nc(N)c1-c1ccc(NCc2ccc(S(C)(=O)=O)cc2)cc1 | 12 nM | 7.4 nM | concentration at 1 h [1]: 1020 ng/mL; clearance [2]: 15.7 mL/min/kg; Cmax [3]: 320 ng/mL; AUC [5]: 2800 ng·h/mL; bioavailability [6]: 52%; concentration at 1 h [7]: 50 ng/g; half-life [9]: 6.6 h |
| CCc1nc(N)nc(N)c1-c1ccc(NCc2ccc([N+](=O)[O-])cc2)cc1 | 23 nM | 11 nM | concentration at 1 h [1]: 270 ng/mL; clearance [2]: 43.3 mL/min/kg; Cmax [3]: 140 ng/mL; AUC [5]: 1600 ng·h/mL; bioavailability [6]: 68%; concentration at 1 h [7]: 530 ng/g; half-life [9]: 5.5 h |
| CS(=O)(=O)c1ccc(CNc2ccc(-c3c(N)nc(N)nc3COCc3ccccc3)cc2)cc1 | 7.2 nM | – | – |
| Nc1nc(N)c(-c2ccc(NCc3ccncc3)cc2)c(COCc2ccccc2)n1 | 86 nM | 21 nM | – |
| CC(=O)c1ccc(CNc2ccc(-c3c(N)nc(N)nc3COCc3ccccc3)cc2)cc1 | 10 nM | 1.2 nM | – |
| CS(=O)(=O)c1ccc(COc2ccc(-c3c(N)nc(N)nc3COCc3ccccc3)cc2)cc1 | 48 nM | 6.9 nM | – |
| CCc1nc(N)nc(N)c1-c1ccc(NCc2csc(Cl)c2)cc1 | 790 nM | 290 nM | – |
| CCc1nc(N)nc(N)c1-c1ccc(NCc2cc(F)c(S(C)(=O)=O)c(F)c2)cc1 | 45 nM | 2.4 nM | – |
| Nc1nc(N)c(-c2ccc(NCc3cnc4ccccc4c3)cc2)c(COCc2ccccc2)n1 | 780 nM | 130 nM | – |
| CCc1nc(N)nc(N)c1-c1ccc(NCc2ccc(S(C)(=O)=O)cc2)c(Br)c1 | 42 nM | 5.7 nM | – |
| CCc1nc(N)nc(N)c1-c1ccc(NCc2ccnc(Cl)c2)cc1 | 220 nM | 110 nM | – |
